Here are results for 22 compounds from ChEMBL document CHEMBL3621160, “Pseudosaccharin amines as potent and selective KV1.5 blockers” (Bioorg Med Chem Lett, 2015).

Data set [1] in a line: Metabolic stability in mouse liver microsomes assessed as compound remaining at 3 uM after 10 mins. The format is ADME. Conditions: read-out: Stability. The method in brief: (§1)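 Parent compound at 3 µM was incubated 10 min in human, rat or mouse liver microsomes with appropriate co-factors. Read-out is percent of parent remaining.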
The nature of data set [2]: Metabolic stability in human liver microsomes assessed as compound remaining at 3 uM after 10 mins. The format is ADME. Conditions: read-out: Stability. The method in brief:
as §1

The target in data set [3] is T1, Potassium voltage-gated channel subfamily A member 5 (Homo sapiens, UniProt P22460). Nature of the data set: Inhibition of human KV1.5 expressed in mouse L929 cells assessed as decrease in ultrarapid potassium current amplitude. The data set is classed as cell-based. The method in brief:
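Potassium current block was measured in mouse fibroblast L929 cells expressing human KV1.5. IC50 values are means of 2-4 experiments.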

Data set [4] is described as follows: Metabolic stability in rat liver microsomes assessed as compound remaining at 3 uM after 10 mins. The following applies: read-out: Stability. The format is ADME. The method in brief: as §1
Data set [5] has as its target T1, Potassium voltage-gated channel subfamily A member 5. Put plainly: Inhibition of human KV1.5 expressed in mouse L929 cells assessed as decrease in ultrarapid potassium current amplitude relative to control. The format is cell-based. On the set-up: concentration or dose not given beside the values. Conditions: concentration not given here. In a few lines: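 Potassium current block in mouse fibroblast L929 cells expressing human Kv1.5. IC50 values are means of 2-4 experiments.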

Data set [6] is filed under the species Homo sapiens. Put plainly: Inhibition of sodium channel (unknown origin) at 10 uM relative to control. In a few lines: (§2)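 Calcium (ICa) and sodium (INa) currents were measured as percent inhibition at a single concentration of 10 µM. Values are means of 2-4 experiments.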
For data set [7], the species on record is Homo sapiens. Put plainly: Inhibition of calcium channel (unknown origin) at 10 uM relative to control. In a few lines:
as §2

The next data set deals with hERG (KCNH2) (Homo sapiens, UniProt Q12809). Put plainly: Inhibition of human ERG at 10 uM relative to control. The method in brief:
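Screening panel of over 37 receptors and enzymes relevant to cardiovascular effects or toxicity. Each target was tested at a single concentration of 10 µM, with % activity reported.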

The species named for data set [8] is Oryctolagus cuniculus. Nature of the data set: Induction of […] effective refractory period prolongation in rabbit. The format is functional. The method in brief:
(§3)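 Rabbits were dosed at 0.3, 1.0 and 3.0 mg/Kg. Effective refractory period was measured in atrium and ventricle, and blood pressure was recorded. The plasma concentration giving 20% atrial ERP prolongation (EC20) was calculated.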

For data set [9], the species on record is Oryctolagus cuniculus. Nature of the data set: Toxicity in rabbit assessed as effect on ventricular effective refractory period. The data set is classed as organism-based, Cardiac ventricle. The following applies: in vivo. In a few lines: as §3
Data set [10] can be described thus: Cmax in rat at 1.6 mg/kg administered as intra-arterial infusion for 10 mins and 3.6 mg/kg, po. Conditions: in vivo. The data set is classed as ADME, organism-based. Set-up: route oral. In a few lines: (§4)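 Rats, 3 animals per compound; values are means. Intravenous arm: intra-arterial infusion over 10 min. Oral arm: dosing by gavage. Both routes used a vehicle of 40% PEG 400, 40% water and 20% ethanol. Parameters were derived from plasma concentrations across the infusion and oral arms.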

A short description of data set [11]: Half life in rat at 1.6 mg/kg administered as intra-arterial infusion for 10 mins and 3.6 mg/kg, po. The format is ADME, organism-based. The following applies: in vivo. In a few lines:
as §4

A short description of data set [12]: Volume of distribution at steady state in rat at 1.6 mg/kg administered as intra-arterial infusion for 10 mins and 3.6 mg/kg, po. Conditions: in vivo, read-out: Vdss. The format is ADME, organism-based. The method in brief:
as §4

In data set [13] the test system is Rattus norvegicus. Nature of the data set: Induction of QT interval prolongation in rat at 3 mg/kg, iv administered as infusion for 5 mins by ECG analysis. The data set is classed as functional. In a few lines: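 Rats were dosed at 3 mg/Kg. Block of IKur was read as the percent change in the ECG QT interval; mean blood pressure and plasma concentration were recorded alongside. Values are means of 2-4 experiments.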

Data set [14] deals with Oryctolagus cuniculus. Put plainly: Toxicity in rabbit assessed as increase in blood pressure at 0.3 to 3 mg/kg. The data set is classed as organism-based. The following applies: in vivo. The method in brief:
as §3

Data set [15] is described as follows: Clearance in rat at 1.6 mg/kg administered as intra-arterial infusion for 10 mins and 3.6 mg/kg, po. The data set is classed as ADME, organism-based. Conditions: in vivo. In a few lines: as §4
Data set [16] is described as follows: AUC in rat at 3.6 mg/kg, po. The format is ADME, organism-based. Conditions: in vivo. In a few lines: as §4
Data set [17] in a line: Plasma concentration in rat at 3 mg/kg, iv administered as infusion for 5 mins. The format is ADME, organism-based. In a few lines: (§5)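 Rats were dosed at 3 mg/Kg. QT interval on ECG, mean blood pressure (% change) and plasma concentration were measured. Values are means of 2-4 experiments.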
A short description of data set [18]: Oral bioavailability in rat at 3.6 mg/kg. The data set is classed as ADME, organism-based. Conditions: in vivo. The method in brief:
as §4

Data set [19] can be described thus: Cmax in rabbit at 0.3 to 3 mg/kg. The format is ADME, organism-based, Oryctolagus cuniculus. The following applies: in vivo. In a few lines: as §3
Data set [20] deals with Rattus norvegicus. Nature of the data set: Toxicity in rat assessed as increase in blood pressure at 3 mg/kg, iv administered as infusion for 5 mins. The format is organism-based. Conditions: in vivo. The method in brief:
as §5

Sequence of hERG (KCNH2) (Q12809 whole entry): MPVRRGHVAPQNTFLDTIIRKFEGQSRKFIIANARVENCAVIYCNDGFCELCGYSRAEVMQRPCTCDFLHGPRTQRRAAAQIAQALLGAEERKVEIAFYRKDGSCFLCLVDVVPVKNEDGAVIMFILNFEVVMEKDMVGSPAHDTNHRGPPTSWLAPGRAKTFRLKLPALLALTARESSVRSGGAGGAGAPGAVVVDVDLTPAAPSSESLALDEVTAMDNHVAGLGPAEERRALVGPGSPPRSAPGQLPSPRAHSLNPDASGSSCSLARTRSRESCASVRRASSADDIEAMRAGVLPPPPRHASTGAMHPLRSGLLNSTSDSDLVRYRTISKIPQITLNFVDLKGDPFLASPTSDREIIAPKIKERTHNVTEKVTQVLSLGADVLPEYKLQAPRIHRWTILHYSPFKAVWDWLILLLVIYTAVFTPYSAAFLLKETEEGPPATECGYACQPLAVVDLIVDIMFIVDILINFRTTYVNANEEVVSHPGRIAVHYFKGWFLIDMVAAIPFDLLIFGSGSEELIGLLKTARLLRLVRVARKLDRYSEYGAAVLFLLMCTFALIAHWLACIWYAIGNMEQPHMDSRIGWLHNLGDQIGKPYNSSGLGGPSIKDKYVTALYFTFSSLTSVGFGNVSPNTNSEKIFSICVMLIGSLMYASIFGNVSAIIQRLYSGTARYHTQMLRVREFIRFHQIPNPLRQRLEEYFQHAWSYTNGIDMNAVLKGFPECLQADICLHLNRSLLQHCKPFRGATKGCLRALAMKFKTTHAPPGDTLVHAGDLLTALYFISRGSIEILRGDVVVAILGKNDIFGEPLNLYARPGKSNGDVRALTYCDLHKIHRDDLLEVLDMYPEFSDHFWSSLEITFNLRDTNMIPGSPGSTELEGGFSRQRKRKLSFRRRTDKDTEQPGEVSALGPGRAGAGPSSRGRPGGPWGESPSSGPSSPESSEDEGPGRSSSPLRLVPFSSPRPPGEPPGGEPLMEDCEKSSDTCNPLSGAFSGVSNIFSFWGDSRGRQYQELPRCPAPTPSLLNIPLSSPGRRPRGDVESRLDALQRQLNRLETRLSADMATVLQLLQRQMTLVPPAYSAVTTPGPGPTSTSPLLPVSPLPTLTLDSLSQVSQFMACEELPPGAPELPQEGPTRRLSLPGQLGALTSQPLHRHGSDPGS
T1 sequence (P22460 whole entry): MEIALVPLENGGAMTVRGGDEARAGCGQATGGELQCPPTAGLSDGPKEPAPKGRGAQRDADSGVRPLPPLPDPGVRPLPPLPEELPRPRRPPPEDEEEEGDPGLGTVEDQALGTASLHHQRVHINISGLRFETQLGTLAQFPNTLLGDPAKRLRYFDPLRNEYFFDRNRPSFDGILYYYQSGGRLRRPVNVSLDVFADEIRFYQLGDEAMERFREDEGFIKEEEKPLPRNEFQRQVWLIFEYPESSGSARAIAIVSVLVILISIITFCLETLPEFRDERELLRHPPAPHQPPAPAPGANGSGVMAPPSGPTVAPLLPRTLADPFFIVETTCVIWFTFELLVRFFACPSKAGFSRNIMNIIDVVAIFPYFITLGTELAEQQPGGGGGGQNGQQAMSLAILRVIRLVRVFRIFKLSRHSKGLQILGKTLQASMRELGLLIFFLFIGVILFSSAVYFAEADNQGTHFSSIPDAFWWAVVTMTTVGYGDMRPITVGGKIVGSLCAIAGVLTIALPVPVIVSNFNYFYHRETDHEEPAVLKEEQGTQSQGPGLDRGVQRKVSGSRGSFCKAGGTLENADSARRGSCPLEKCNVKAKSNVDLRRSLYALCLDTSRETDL

As for `COc1cccc2c1C(NC[C@]1(c3ccccc3)CC[C@H](OC(=O)NC3CC3)CC1)=NS2(=O)=O`, the remaining at 10 min, 3 µM in data set [1] is less than 1%; in data set [2] it was 9%; in data set [4], 5%. Further, the IC50 in data set [3] was found to be 170 nM.
`COc1cccc2c1C(NC[C@]1(c3ccccc3)CC[C@H](OC(=O)N(C)CCN(C)C)CC1)=NS2(=O)=O`: in data set [3], the IC50 was more than 10000 nM. Moreover, the inhibition in [5] was 4%.
For `COc1cccc2c1C(NC[C@]1(c3ccccc3)CC[C@@H](O)CC1)=NS2(=O)=O`, the remaining at 10 min, 3 µM in [1] was 73%; in data set [2] it was 98%; in data set [4] it was 73%. Moreover, in [3], the IC50 is more than 300 nM. Further, in [5], the inhibition is 14%.
With `COc1cccc2snc(NCC(C)(C)c3ccccc3)c12`, in [2], the remaining at 10 min, 3 µM was 13%. Also, the IC50 in data set [3] stood at 24 nM.
`COc1cccc2c1C(NC[C@]1(c3ccccc3)CC[C@H](n3cnnn3)CC1)=NS2(=O)=O`: the remaining at 10 min, 3 µM in data set [1] came to 56%; in data set [2], 56%; in data set [4], 19%. Further, the IC50 in data set [3] worked out at 32 nM.
Turning to `COc1cccc2c1C(NC[C@]1(c3ccccc3)CC[C@H](N)CC1)=NS2(=O)=O`, in [3], the IC50 is more than 10000 nM. Besides, the inhibition in [5] came to 5%.
For `COc1cccc2c1C(NC[C@]1(c3ccccc3)CC[C@H](OC(=O)Nc3ccc(N(C)C)cc3)CC1)=NS2(=O)=O`, the remaining at 10 min, 3 µM was less than 1% in data set [1], 2% in [2] and less than 1% in data set [4]. Besides, in [3], the IC50 was 30 nM.
As to `CCOC(=O)N[C@H]1CC[C@](CNC2=NS(=O)(=O)c3cccc(OC)c32)(c2ccccc2)CC1`, the remaining at 10 min, 3 µM stood at 55% in data set [2] and 19% in [4]. The IC50 in data set [3] came to 55 nM.
As for `CCNC(=O)N[C@H]1CC[C@](CNC2=NS(=O)(=O)c3cccc(OC)c32)(c2ccccc2)CC1`, the IC50 in [3] was more than 10000 nM. Besides, the inhibition in [5] came out at 20%.
For `COc1cccc2c1C(NC[C@]1(c3ccccc3)CC[C@H](NC(=O)OCC(F)(F)F)CC1)=NS2(=O)=O`, the values for the inhibition in the data set filed under Homo sapiens [6] and in the data set filed under Homo sapiens [7] were 23% and 51%, respectively. Moreover, the remaining at 10 min, 3 µM in data set [1] was 48%; in data set [2], 95%; in [4] it was 57%. The same compound returned an inhibition at 10 µM against hERG (KCNH2) of 47%. For the same compound, the 50% inhibitory concentration (IC50) in data set [3] is 28 nM.
Take `CCOP(=O)(NC(=O)O[C@H]1CC[C@](CNC2=NS(=O)(=O)c3cccc(OC)c32)(c2ccccc2)CC1)OCC`: in [3], the IC50 is more than 10000 nM. For the same compound, in data set [5], the inhibition was found to be 13%.
The corresponding values for `COc1cccc2c1C(NC[C@]1(c3ccccc3)CC[C@H](OC(=O)NCCO)CC1)=NS2(=O)=O` are more than 10000 nM and 27%.
For the compound `COc1cccc2c1C(NC[C@]1(c3ccccc3)CC[C@H](Nc3ncccn3)CC1)=NS2(=O)=O`, the remaining at 10 min, 3 µM in data set [1] is less than 1%; in data set [2] it was 6%; in data set [4], less than 1%. Besides, in [3], the IC50 turned out to be 47 nM.
In turn, `COc1cccc2c1C(NC[C@]1(c3ccccc3)CC[C@H](OC(=O)Nc3nnc(C4CC4)s3)CC1)=NS2(=O)=O` yielded an EC20 in the data set listed under Oryctolagus cuniculus [8] of 23000 nM. Moreover, the results for the inhibition in the data set filed under Homo sapiens [6] and in the data set listed under Homo sapiens [7] were 21% and 8%, respectively. The remaining at 10 min, 3 µM was 66% in data set [1], 75% in data set [2] and 70% in data set [4]. Moreover, the Activity entry in the data set filed under Oryctolagus cuniculus [9] is listed as “Non-toxic”; in the data set with Rattus norvegicus [13], 23%; in the data set on Oryctolagus cuniculus [14] it was 6%; in the data set on Rattus norvegicus [20] it was 19%. Besides, the values for the Cmax in data set [10] and in data set [19] were 0.011 µM and 23 µM, respectively. For the same compound, the inhibition at 10 µM against hERG (KCNH2) worked out at 17%. This compound had a half-life in data set [11] of 2.3 h. Also, in data set [12], the Vd was 0.9 L/kg. Moreover, the IC50 in [3] was determined as 92 nM. This compound returned a clearance in data set [15] of 6.8 mL/min/kg. This compound also yielded an AUC in [16] of 0.2 µM·h. Also, the concentration at 5 min in [17] worked out at 72 µM. The bioavailability in data set [18] was 1%.
Take `COc1cccc2onc(NCC(C)(C)c3ccccc3)c12`: the remaining at 10 min, 3 µM was determined as 11% in [1], 7% in data set [2] and 13% in [4].
As to `COc1cccc2c1C(NCC(C)(C)c1ccccc1)=NC2=O`, the remaining at 10 min, 3 µM in data set [2] is 99%; in [4], 43%. The IC50 in data set [3] turned out to be 34 nM.
For `COc1cccc2c1C(NC[C@]1(c3ccccc3)CC[C@H](NS(N)(=O)=O)CC1)=NS2(=O)=O`, the IC50 in data set [3] is more than 10000 nM. In addition, the inhibition in data set [5] worked out at 18%.
The corresponding values for `COc1cccc2c1C(NC[C@]1(c3ccccc3)CC[C@H](OC(=O)NS(=O)(=O)c3ccccc3)CC1)=NS2(=O)=O` are more than 10000 nM and 1%.
In the case of `COc1cccc2c1C(NC[C@]1(c3ccccc3)CC[C@H](OC(=O)NCCC(F)(F)F)CC1)=NS2(=O)=O`, the results for the remaining at 10 min, 3 µM in data set [1], in [2] and in data set [4] were 3%, less than 1% and less than 1%, respectively. Moreover, the half-maximal inhibitory concentration (IC50) in data set [3] worked out at 89 nM.
On to `CCNC(=O)O[C@H]1CC[C@](CNC2=NS(=O)(=O)c3cccc(OC)c32)(c2ccccc2)CC1`, for which the remaining at 10 min, 3 µM in data set [1] was less than 1%; in data set [2], 2%; in data set [4] it was less than 1%. In data set [3], the IC50 was found to be 65 nM.
As for `CCS(=O)(=O)N[C@H]1CC[C@](CNC2=NS(=O)(=O)c3cccc(OC)c32)(c2ccccc2)CC1`, the inhibition in the data set filed under Homo sapiens [6] is 7%; in the data set filed under Homo sapiens [7], 14%. For the same compound, the remaining at 10 min, 3 µM in [1] came to 30%; in [2], 75%; in [4], 67%. For the same compound, the inhibition at 10 µM against hERG (KCNH2) was 59%. For the same compound, in data set [3], the IC50 was 60 nM.
For the compound `CCN(CC)S(=O)(=O)N[C@H]1CC[C@](CNC2=NS(=O)(=O)c3cccc(OC)c32)(c2ccccc2)CC1`, the remaining at 10 min, 3 µM in [1], in data set [2] and in data set [4] was less than 1% throughout. For the same compound, in [3], the IC50 was found to be 52 nM.
